Results reported in ChEMBL document CHEMBL3632609, “Hederagenin as a triterpene template for the development of new antitumor compounds” (Eur J Med Chem, 2015).
The source made the active and inactive calls. No cut-off for these calls is given here.

Legend:
Assay type in all cases: functional, cell-based
A2780 [1] = experiment: Induction of apoptosis in human A2780 cells at EC90 after 48 hrs by acridine orange/propidium iodide staining-based fluorescence microscopic analysis
Outline: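 The supernatant cells were pelleted, washed in PBS, resuspended in PBS, mixed with acridine orange/propidium iodide, and examined under a fluorescence microscope, with green-fluorescent cells scored as undergoing controlled death and orange cells as necrotic.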

[2] = Cytotoxicity against human 518A2 cells assessed as cell survival after 96 hrs by sulforhodamine B assay; conditions: 518A2, 96 h
Outline: (§1)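 Cells in exponential growth were seeded at densities that avoided confluence and, after 24 h, exposed to serial compound dilutions (0-30 μM, DMSO ≤0.5% final) for 96 h. Cells were then fixed with 10% TCA at 4 °C, washed with water, and stained with 0.4% SRB for about 20 min. Excess dye was removed with 1% acetic acid, bound dye was taken up in 10 mM Tris base, and absorbance was read at 570 nm.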

HT-29 = experiment: Cytotoxicity against human HT-29 cells assessed as cell survival after 96 hrs by sulforhodamine B assay; conditions: HT-29, 96 h; outline: as §1
8505C = experiment: Cytotoxicity against human 8505C cells assessed as cell survival after 96 hrs by sulforhodamine B assay; outline: as §1
A2780 [3] = experiment: Cytotoxicity against human A2780 cells assessed as cell survival after 96 hrs by sulforhodamine B assay; conditions: A2780, 96 h; outline: as §1
MCF7 = experiment: Cytotoxicity against human MCF7 cells assessed as cell survival after 96 hrs by sulforhodamine B assay; conditions: MCF7, 96 h; outline: as §1
A549 = experiment: Cytotoxicity against human A549 cells assessed as cell survival after 96 hrs by sulforhodamine B assay; conditions: A549, 96 h; outline: as §1

CC1(C)CC[C@]2(C(=O)NCCN3CCCC3)CC[C@]3(C)C(=CC[C@@H]4[C@@]5(C)CC[C@H](O)[C@@](C)(CO)[C@@H]5CC[C@]43C)[C@@H]2C1
Activity (A2780 [1]): Active
EC50 [2]: 2000 nM
EC50 (HT-29): 1200 nM
EC50 (8505C): 1800 nM
EC50 (A2780 [3]): 1100 nM
EC50 (MCF7): 3700 nM
EC50 (A549): 1900 nM
